ChEMBL document CHEMBL4024747, “Design, Synthesis, and Biological Activities of Vibsanin B Derivatives: A New Class of HSP90 C-Terminal Inhibitors” (J Med Chem, 2017)
Calls of active or inactive are those of the source. The rule behind the calls is not given here.

Tests used:
SW480 = assay: Antiproliferative activity against human SW480 cells assessed as reduction in cell viability after 48 hrs by MTT assay; assay type: functional, cell-based; settings: SW480, 48 h
BT-474 = assay: Antiproliferative activity against human BT474 cells assessed as reduction in cell viability after 48 hrs by MTT assay; assay type: functional, cell-based; settings: BT-474, 48 h
HeLa = assay: Antiproliferative activity against human HeLa cells assessed as reduction in cell viability after 48 hrs by MTT assay; assay type: functional, cell-based
Oryctolagus cuniculus = species: Oryctolagus cuniculus; assay: Inhibition of HSP90 in rabbit reticulocyte lysate assessed as decrease in HSP90-dependant refolding of firefly luciferase at 10 uM after 30 mins by luciferase gene based assay
Method in brief: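 Firefly luciferase heat-denatured at 41 °C for 10 min, then added with rabbit reticulocyte lysate to compounds at 10 μM. Renaturation at room temperature for 3 h; luciferin substrate added and luminescence read. Refolding expressed relative to DMSO; novobiocin at 500 μM as reference. Three independent experiments.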

A549 = assay: Antiproliferative activity against human A549 cells assessed as reduction in cell viability after 48 hrs by MTT assay; assay type: functional, cell-based; settings: A549, 48 h
[1] = Half life of compound in toluene at 110 degreeC by HPLC analysis; assay type: physicochemical
Method in brief: (§1)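 Thermostability in toluene at 110 °C or 60 °C followed by HPLC; half-life estimated.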

[2] = Stability of compound in boiling ethyl alcohol by HPLC analysis; assay type: physicochemical
SK-BR-3 = assay: Antiproliferative activity against human SKBR3 cells assessed as reduction in cell viability after 48 hrs by MTT assay; assay type: functional, cell-based; settings: SK-BR-3, 48 h
AGS = assay: Antiproliferative activity against human AGS cells assessed as reduction in cell viability after 48 hrs by MTT assay; assay type: functional, cell-based
[3] = molecular target: Heat shock protein HSP 90-beta (Homo sapiens) (UniProt P08238); assay: Inhibition of FITC-geldanamycin binding to human FLAG-tagged HSP90beta N-terminal domain
Heat shock protein HSP 90-beta (Homo sapiens), sequence (P08238 whole entry, the tested form may be a part): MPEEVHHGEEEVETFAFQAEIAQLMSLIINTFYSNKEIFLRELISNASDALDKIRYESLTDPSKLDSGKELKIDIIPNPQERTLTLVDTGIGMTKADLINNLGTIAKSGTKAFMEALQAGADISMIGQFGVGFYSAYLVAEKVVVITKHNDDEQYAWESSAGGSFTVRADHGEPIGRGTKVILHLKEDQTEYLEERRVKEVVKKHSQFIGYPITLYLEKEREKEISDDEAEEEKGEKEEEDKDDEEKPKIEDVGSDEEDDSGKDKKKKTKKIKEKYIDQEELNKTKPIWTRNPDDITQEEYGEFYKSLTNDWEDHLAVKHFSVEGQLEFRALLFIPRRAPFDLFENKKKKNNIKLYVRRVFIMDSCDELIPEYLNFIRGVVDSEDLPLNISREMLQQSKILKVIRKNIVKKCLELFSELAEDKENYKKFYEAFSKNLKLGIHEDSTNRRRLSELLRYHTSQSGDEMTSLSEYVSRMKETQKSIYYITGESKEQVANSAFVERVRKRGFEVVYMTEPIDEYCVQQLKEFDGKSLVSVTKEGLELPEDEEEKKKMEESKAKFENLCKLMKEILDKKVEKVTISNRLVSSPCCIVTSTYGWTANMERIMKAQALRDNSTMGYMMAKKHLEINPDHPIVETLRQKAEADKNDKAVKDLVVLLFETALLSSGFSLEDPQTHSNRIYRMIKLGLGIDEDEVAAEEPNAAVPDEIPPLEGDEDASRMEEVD

SMMC-7721 = assay: Antiproliferative activity against human SMMC7721 cells assessed as reduction in cell viability after 48 hrs by MTT assay; assay type: functional, cell-based; settings: SMMC-7721, 48 h
[4] = molecular target: Heat shock protein HSP 90-alpha (Homo sapiens) (UniProt P07900); assay: Inhibition of FITC-geldanamycin binding to human FLAG-tagged HSP90alpha N-terminal domain
HepG2 = assay: Antiproliferative activity against human HepG2 cells assessed as reduction in cell viability after 48 hrs by MTT assay; assay type: functional, cell-based; settings: HepG2, 48 h
[5] = molecular target: Luciferin 4-monooxygenase (Photinus pyralis) (UniProt P08659); assay: Inhibition of firefly luciferase activity using luciferin substrate at 10 uM after 30 mins by luminescence assay
Luciferin 4-monooxygenase (Photinus pyralis), sequence (P08659 whole entry): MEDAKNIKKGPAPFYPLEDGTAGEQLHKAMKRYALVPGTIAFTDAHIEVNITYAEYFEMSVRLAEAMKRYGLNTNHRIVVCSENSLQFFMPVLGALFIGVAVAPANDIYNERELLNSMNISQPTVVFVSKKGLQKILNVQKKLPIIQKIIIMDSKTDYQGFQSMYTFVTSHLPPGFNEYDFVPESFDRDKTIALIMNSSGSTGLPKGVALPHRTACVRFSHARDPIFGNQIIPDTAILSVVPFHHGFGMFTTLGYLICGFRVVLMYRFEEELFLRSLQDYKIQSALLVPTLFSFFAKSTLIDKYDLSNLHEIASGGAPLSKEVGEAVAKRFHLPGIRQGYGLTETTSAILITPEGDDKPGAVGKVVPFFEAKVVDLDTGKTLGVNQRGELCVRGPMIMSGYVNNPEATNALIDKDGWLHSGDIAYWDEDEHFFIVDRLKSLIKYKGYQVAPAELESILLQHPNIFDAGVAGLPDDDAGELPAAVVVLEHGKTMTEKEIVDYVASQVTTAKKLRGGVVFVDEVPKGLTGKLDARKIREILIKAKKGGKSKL

MCF7 = assay: Antiproliferative activity against human MCF7 cells assessed as reduction in cell viability after 48 hrs by MTT assay; assay type: functional, cell-based; settings: MCF7, 48 h
[6] = Drug degradation in pH 7.4 PBS at 37 degreeC after 12 hrs by HPLC analysis relative to control
Method in brief: (§2)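 Solution stability determined by HPLC after incubation in PBS pH 7.4 at 37 °C for 12 h.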

HL-60 = assay: Antiproliferative activity against human HL60 cells assessed as reduction in cell viability after 48 hrs by MTT assay; assay type: functional, cell-based; settings: HL-60, 48 h
Danio rerio = species: Danio rerio; assay: Toxicity in 3 days post fertilized zebrafish embryo assessed as changes in embryonic phenotypes at 4 to 16 uM after 12 hrs; settings: in vivo
[7] = Drug metabolism in deionized water assessed as compound decomposition at 100 degreeC after 10 mins by HPLC analysis relative to control; assay type: physicochemical; settings: read-out: Drug metabolism
Method in brief: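 Thermostability determined by HPLC after heating in deionized water at 100 °C for 10 min; decomposition recorded in percent.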

[8] = Half life of compound in toluene at 60 degreeC by HPLC analysis; assay type: physicochemical; method in brief: as §1
[9] = molecular target: Heat shock protein HSP 90-beta (Homo sapiens) (UniProt P08238); assay: Inhibition of recombinant human Biotin-labeled N-terminal His/Avi-tagged HSP90beta C-terminal domain (527 to 724 residues) expressed in Escherichia coli interaction with GST-tagged Cyp40 at 1 to 100 uM after 30 mins by Alphascreen assay
Method in brief: (§3)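 AlphaScreen assay: biotin-labelled HSP90β C-terminus (aa 527–724) mixed with GST-Cyp40 and compound (1–100 μM; novobiocin 500 μM) for 30 min at room temperature. Glutathione acceptor beads added for 30 min, then streptavidin donor beads for 10 min. Excitation at 680 nm, emission read at 520–620 nm; percent activity calculated against enzyme and background wells.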

[10] = molecular target: Heat shock protein HSP 90-beta (Homo sapiens) (UniProt P08238); assay: Inhibition of recombinant human Biotin-labeled N-terminal His/Avi-tagged HSP90beta C-terminal domain (527 to 724 residues) expressed in Escherichia coli interaction with GST-tagged Cyp40 at 500 uM after 30 mins by Alphascreen assay; method in brief: as §3
[11] = Stability of compound in pH 7.4 PBS at 37 degreeC after 12 hrs by HPLC analysis; assay type: physicochemical; settings: buffer, pH 7.4, 12 h; method in brief: as §2
[12] = molecular target: Heat shock protein HSP 90-beta (Homo sapiens) (UniProt P08238); assay: Binding affinity to human recombinant His-tagged HSP90beta-CTD expressed in Escherichia coli BL21(DE3) at 80 uM after 2 hrs in presence of 18-fluro vibsanin B by Western blot analysis
[13] = molecular target: Heat shock protein HSP 90-beta (Homo sapiens) (UniProt P08238); assay: Binding affinity to human FLAG-tagged HSP90beta N-terminal domain expressed in human 293T cells at 30 uM by Western blot analysis; assay type: cell-based
Method in brief: (§4)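 Flag-tagged full-length HSP90β and its NTD, MD and CTD constructs expressed by transfection in 293T cells; lysates incubated with 30 μM biotin-ViB, captured on streptavidin-agarose beads, bound protein detected by Western blot.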

[14] = molecular target: Heat shock protein HSP 90-beta (Homo sapiens) (UniProt P08238); assay: Binding affinity to human recombinant His-tagged HSP90beta-CTD expressed in Escherichia coli BL21(DE3) at 80 uM after 2 hrs in presence of ViB-4-OH by Western blot analysis
[15] = molecular target: Heat shock protein HSP 90-beta (Homo sapiens) (UniProt P08238); assay: Binding affinity to human recombinant His-tagged HSP90beta-CTD expressed in Escherichia coli BL21(DE3) at 80 uM after 2 hrs in presence of vibsanin B by Western blot analysis
[16] = molecular target: Heat shock protein HSP 90-beta (Homo sapiens) (UniProt P08238); assay: Binding affinity to human FLAG-tagged HSP90beta C-terminal domain expressed in human 293T cells at 30 uM by Western blot analysis; assay type: cell-based; method in brief: as §4
[17] = molecular target: Heat shock protein HSP 90-beta (Homo sapiens) (UniProt P08238); assay: Binding affinity to human FLAG-tagged HSP90beta middle domain expressed in human 293T cells at 30 uM by Western blot analysis; assay type: cell-based; method in brief: as §4
[18] = molecular target: Heat shock protein HSP 90-beta (Homo sapiens) (UniProt P08238); assay: Binding affinity to human recombinant His-tagged HSP90beta-CTD expressed in Escherichia coli BL21(DE3) at 80 uM after 2 hrs by Western blot analysis
Huh-7 = assay: Antiproliferative activity against human HuH7 cells assessed as reduction in cell viability after 48 hrs by MTT assay; assay type: functional, cell-based; settings: Huh-7, 48 h
BEAS-2B = assay: Cytotoxicity against human BEAS2B cells assessed as reduction in cell viability after 48 hrs by MTT assay; assay type: cell-based
MDA-MB-468 = assay: Antiproliferative activity against human MDA-MB-468 cells assessed as reduction in cell viability after 48 hrs by MTT assay; assay type: functional, cell-based; settings: MDA-MB-468, 48 h

IC50 (SW480) | inhibition (Oryctolagus cuniculus) | IC50 (A549) | IC50 (SMMC-7721) | inhibition [5] | IC50 (MCF7) | IC50 (HL-60) | SMILES | other results
2.65 µM | Active | 3.46 µM | 3.25 µM | inactive | 2.85 µM | 2.64 µM | CC(C)=CCC[C@]1(C)/C=C/[C@@H](OC(=O)C=C(C)C)[C@](C)(O)/C=C/C(=O)/C(CO)=C\C1 [VIBSANIN B] | IC50 (BT-474): 4.55 µM; IC50 (HeLa): 2.48 µM; half-life [1]: 5 min; Stability [2]: Stable; IC50 (SK-BR-3): 9.19 µM; IC50 (AGS): 9.68 µM; inhibition [3]: inactive; inhibition [4]: inactive; IC50 (HepG2): 19.1 µM; Drug degradation [6]: 4.92%; Activity (Danio rerio): Toxic; degraded at 10 min [7]: 2.8%; half-life [8]: 9 min
– | – | – | – | – | – | – | CO[C@@H]1[C@@H](OC(N)=O)[C@@H](O)[C@H](Oc2ccc3c(O)c(NC(=O)c4ccc(O)c(CC=C(C)C)c4)c(=O)oc3c2C)OC1(C)C | inhibition [9]: Active; inhibition [10]: Active
2.97 µM | Active | 3.09 µM | 4.3 µM | inactive | 2.75 µM | 2.81 µM | C=C1/C=C/C(=O)/C(CO)=C\C[C@](C)(CCC=C(C)C)/C=C/[C@H]1OC(=O)C=C(C)C | Stability [11]: Stable
– | – | – | – | – | – | – | CC(C)=CCC[C@]1(C)/C=C/[C@@H](OC(=O)C=C(C)C)[C@](C)(O)/C=C/C(=O)/C(COC(=O)CNCc2cn(CCOCCOCCOC(=O)CCCC[C@@H]3SC[C@@H]4NC(=O)N[C@@H]43)nn2)=C\C1 | Activity [12]: inactive; Activity [13]: inactive; Activity [14]: Active; Activity [15]: inactive; Activity [16]: Active; Activity [17]: Active; Activity [18]: Active
0.31 µM | < 50% | 0.18 µM | 0.14 µM | inactive | 0.22 µM | 0.16 µM | CC(C)=CCC[C@]1(C)/C=C/[C@@H](OC(=O)C=C(C)C)[C@](C)(O)/C=C/C(=O)/C(CN2CCCC2)=C\C1 | –
0.14 to 0.62 µM | Active | 0.14 to 0.62 µM | 0.14 to 0.62 µM | inactive | 0.24 µM | 0.14 to 0.62 µM | CC(C)=CCC[C@]1(C)/C=C/[C@@H](OC(=O)C=C(C)C)[C@](C)(O)/C=C/C(=O)/C(CF)=C\C1 | IC50 (Huh-7): 0.54 µM; IC50 (BT-474): 0.94 µM; IC50 (HeLa): 0.88 µM; IC50 (SK-BR-3): 0.33 µM; IC50 (AGS): 0.74 µM; IC50 (BEAS-2B): 0.77 µM; IC50 (HepG2): 0.86 µM; Activity (Danio rerio): Toxic; IC50 (MDA-MB-468): 0.31 µM
2.01 µM | < 50% | 3.15 µM | 3.08 µM | inactive | 2.32 µM | 2.37 µM | CC(=O)O[C@]1(C)/C=C/C(=O)/C(CO)=C\C[C@](C)(CCC=C(C)C)/C=C/[C@H]1OC(=O)C=C(C)C | Stability [11]: Stable
0.39 µM | Active | 0.15 µM | 0.84 µM | inactive | 0.61 µM | 0.16 µM | CC(C)=CCC[C@]1(C)/C=C/[C@@H](OC(=O)C=C(C)C)[C@](C)(O)/C=C/C(=O)/C(CCl)=C\C1 | –
